# From ChEMBL document CHEMBL3259617, “Design, synthesis, and biological evaluation of (e)-3,4-dihydroxystyryl aralkyl sulfones and sulfoxides as novel multifunctional neuroprotective agents” (J Med Chem, 2014)
# Active and inactive are the calls of the source. The rule behind the calls is not given here.
# Test system: not listed separately
# Assay: Cytotoxicity against mouse BV2 cells assessed as cell viability by MTT assay
# Format: cell-based, BV-2
# Set-up: concentration or dose not given beside the values
# Conditions: read-out: Activity
row,Compound,viability [%]
1,[O-][S+](/C=C/c1ccc(O)c(O)c1)CCCc1ccccc1 (stereo unspecified),> 90
2,CC(C)(C)c1ccc(C[S+]([O-])/C=C/c2ccc(O)c(O)c2)cc1 (stereo unspecified),> 90
3,[O-][S+](/C=C/c1ccc(O)c(O)c1)Cc1ccc(C(F)(F)F)cc1 (stereo unspecified),> 90
4,[O-][S+](/C=C/c1ccc(O)c(O)c1)Cc1ccccc1 (stereo unspecified),> 90
5,O=S(=O)(/C=C/c1ccc(O)c(O)c1)Cc1ccc(Cl)cc1,> 90
6,[O-][S+](/C=C/c1ccc(O)c(O)c1)CCc1ccccc1 (stereo unspecified),> 90
7,O=S(=O)(/C=C/c1ccc(O)c(O)c1)Cc1ccc(C(F)(F)F)cc1,> 90
8,O=S(=O)(/C=C/c1ccc(O)c(O)c1)CCCCc1ccccc1,> 90
9,O=S(=O)(/C=C/c1ccc(O)c(O)c1)CCCc1ccccc1,> 90
10,O=S(=O)(/C=C/c1ccc(O)c(O)c1)Cc1ccccc1,> 90
11,CC(C)(C)c1ccc(CS(=O)(=O)/C=C/c2ccc(O)c(O)c2)cc1,> 90
12,COc1ccc(C[S+]([O-])/C=C/c2ccc(O)c(O)c2)cc1 (stereo unspecified),> 90
13,[O-][S+](/C=C/c1ccc(O)c(O)c1)CCCCc1ccccc1 (stereo unspecified),> 90
14,O=S(=O)(/C=C/c1ccc(O)c(O)c1)CCc1ccccc1,> 90
15,[O-][S+](/C=C/c1ccc(O)c(O)c1)Cc1ccc(Cl)cc1 (stereo unspecified),> 90
16,COc1ccc(CS(=O)(=O)/C=C/c2ccc(O)c(O)c2)cc1,> 90

# Test system: PC-12
# Assay: Neuroprotective activity against H2O2-induced damage in rat PC12 cells assessed as cell viability at 2.5 uM preincubated for 3 hrs followed by H2O2 challenge measured after 5 hrs by MTT assay
# Format: functional, cell-based
# Conditions: not given
# How it was run: (§1)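 PC12 cells in high-glucose DMEM with 10% FBS, 5% horse serum and antibiotics, 37 °C, 5% CO₂, seeded at 4 × 10⁵ cells mL⁻¹. Pretreated 3 h with compounds (DMSO, diluted in medium), then challenged with H₂O₂ at final 500 μM for 5 h. MTT absorbance at 570 nm; viability relative to untreated cells (100%); mean ± SD, n = 3.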
row,Compound,Activity
1,O=C(/C=C/c1ccc(O)c(O)c1)OCCc1ccccc1,Active
2,O=S(=O)(/C=C/c1ccc(O)c(O)c1)CCCc1ccccc1,Active
3,CC(C)(C)c1ccc(CS(=O)(=O)/C=C/c2ccc(O)c(O)c2)cc1,Active

# Test system: Radical scavenging activity
# Assay: Antioxidant activity assessed as DPPH free radical scavenging effect after 30 mins by spectrophotometric analysis
# Format: functional
# Conditions: not given
# How it was run: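 Compounds and DPPH both in ethanol; equal volumes of test solution and 0.2 mM DPPH solution mixed; control was ethanol plus DPPH. Tested over 1−50 μM. Inhibition % = (A₀ − A_c)/A₀ × 100; IC50 by linear regression. Triplicate wells, three independent runs; vitamin C as reference.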
row,Compound,IC50 [µM]
1,[O-][S+](/C=C/c1ccc(O)c(O)c1)CCCc1ccccc1 (stereo unspecified),14.4
2,CC(C)(C)c1ccc(C[S+]([O-])/C=C/c2ccc(O)c(O)c2)cc1 (stereo unspecified),9.9
3,[O-][S+](/C=C/c1ccc(O)c(O)c1)Cc1ccc(C(F)(F)F)cc1 (stereo unspecified),7.8
4,[O-][S+](/C=C/c1ccc(O)c(O)c1)Cc1ccccc1 (stereo unspecified),14.7
5,O=S(=O)(/C=C/c1ccc(O)c(O)c1)Cc1ccc(Cl)cc1,8.8
6,[O-][S+](/C=C/c1ccc(O)c(O)c1)CCc1ccccc1 (stereo unspecified),11.6
7,O=S(=O)(/C=C/c1ccc(O)c(O)c1)Cc1ccc(C(F)(F)F)cc1,5.8
8,O=S(=O)(/C=C/c1ccc(O)c(O)c1)CCCCc1ccccc1,17.2
9,O=S(=O)(/C=C/c1ccc(O)c(O)c1)CCCc1ccccc1,9.9
10,O=S(=O)(/C=C/c1ccc(O)c(O)c1)Cc1ccccc1,8.1
11,CC(C)(C)c1ccc(CS(=O)(=O)/C=C/c2ccc(O)c(O)c2)cc1,9.5
12,COc1ccc(C[S+]([O-])/C=C/c2ccc(O)c(O)c2)cc1 (stereo unspecified),11.5
13,[O-][S+](/C=C/c1ccc(O)c(O)c1)CCCCc1ccccc1 (stereo unspecified),16.2
14,O=S(=O)(/C=C/c1ccc(O)c(O)c1)CCc1ccccc1,10.5
15,[O-][S+](/C=C/c1ccc(O)c(O)c1)Cc1ccc(Cl)cc1 (stereo unspecified),8.1
16,COc1ccc(CS(=O)(=O)/C=C/c2ccc(O)c(O)c2)cc1,9.1

# Test system: not listed separately
# Assay: Antineuroinflammatory activity in mouse BV2 cells assessed as inhibition of LPS-induced nitric oxide production preincubated for 3 hrs followed by LPS challenge measured after 24 hrs by Griess assay
# Format: functional, cell-based
# Conditions: BV-2
# How it was run: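 BV2 microglia grown in high-glucose DMEM with 10% FBS and penicillin/streptomycin, 5% CO₂, 37 °C. Seeded at 4 × 10⁵ cells mL⁻¹. Compounds in DMSO, diluted in medium, added for 3 h before LPS (final 100 nM). Nitrite in medium read with an NO assay kit at 540 nm after 24 h. Inhibition calculated against the LPS-only and normal controls. IC50 obtained by linear regression.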
row,Compound,IC50 [µM]
1,[O-][S+](/C=C/c1ccc(O)c(O)c1)CCCc1ccccc1 (stereo unspecified),28.6
2,CC(C)(C)c1ccc(C[S+]([O-])/C=C/c2ccc(O)c(O)c2)cc1 (stereo unspecified),9.3
3,[O-][S+](/C=C/c1ccc(O)c(O)c1)Cc1ccc(C(F)(F)F)cc1 (stereo unspecified),15.5
4,[O-][S+](/C=C/c1ccc(O)c(O)c1)Cc1ccccc1 (stereo unspecified),50.3
5,O=S(=O)(/C=C/c1ccc(O)c(O)c1)Cc1ccc(Cl)cc1,11.7
6,[O-][S+](/C=C/c1ccc(O)c(O)c1)CCc1ccccc1 (stereo unspecified),42.6
7,O=S(=O)(/C=C/c1ccc(O)c(O)c1)Cc1ccc(C(F)(F)F)cc1,15.9
8,O=S(=O)(/C=C/c1ccc(O)c(O)c1)CCCCc1ccccc1,19.8
9,O=S(=O)(/C=C/c1ccc(O)c(O)c1)CCCc1ccccc1,10.5
10,O=S(=O)(/C=C/c1ccc(O)c(O)c1)Cc1ccccc1,11.6
11,CC(C)(C)c1ccc(CS(=O)(=O)/C=C/c2ccc(O)c(O)c2)cc1,12.6
12,COc1ccc(C[S+]([O-])/C=C/c2ccc(O)c(O)c2)cc1 (stereo unspecified),33
13,[O-][S+](/C=C/c1ccc(O)c(O)c1)CCCCc1ccccc1 (stereo unspecified),36.8
14,O=S(=O)(/C=C/c1ccc(O)c(O)c1)CCc1ccccc1,30.6
15,[O-][S+](/C=C/c1ccc(O)c(O)c1)Cc1ccc(Cl)cc1 (stereo unspecified),14
16,COc1ccc(CS(=O)(=O)/C=C/c2ccc(O)c(O)c2)cc1,11.9

# Test system: not listed separately
# Assay: Permeability of the compound at 5 mg/mL after 18 hrs by PAMPA
# Format: physicochemical
# Conditions: read-out: permeability
row,Compound,"Papp at 18 h, 5 mg/mL [×10⁻⁶ cm/s]"
1,[O-][S+](/C=C/c1ccc(O)c(O)c1)CCCc1ccccc1 (stereo unspecified),9.1
2,CC(C)(C)c1ccc(C[S+]([O-])/C=C/c2ccc(O)c(O)c2)cc1 (stereo unspecified),5.8
3,[O-][S+](/C=C/c1ccc(O)c(O)c1)Cc1ccc(C(F)(F)F)cc1 (stereo unspecified),4.2
4,[O-][S+](/C=C/c1ccc(O)c(O)c1)Cc1ccccc1 (stereo unspecified),4.9
5,O=S(=O)(/C=C/c1ccc(O)c(O)c1)Cc1ccc(Cl)cc1,3.3
6,[O-][S+](/C=C/c1ccc(O)c(O)c1)CCc1ccccc1 (stereo unspecified),5
7,O=S(=O)(/C=C/c1ccc(O)c(O)c1)Cc1ccc(C(F)(F)F)cc1,4.3
8,O=S(=O)(/C=C/c1ccc(O)c(O)c1)CCCCc1ccccc1,4.1
9,O=S(=O)(/C=C/c1ccc(O)c(O)c1)CCCc1ccccc1,4.1
10,O=S(=O)(/C=C/c1ccc(O)c(O)c1)Cc1ccccc1,10.1
11,CC(C)(C)c1ccc(CS(=O)(=O)/C=C/c2ccc(O)c(O)c2)cc1,4.7
12,COc1ccc(C[S+]([O-])/C=C/c2ccc(O)c(O)c2)cc1 (stereo unspecified),4.3
13,[O-][S+](/C=C/c1ccc(O)c(O)c1)CCCCc1ccccc1 (stereo unspecified),4.5
14,O=S(=O)(/C=C/c1ccc(O)c(O)c1)CCc1ccccc1,5.7
15,[O-][S+](/C=C/c1ccc(O)c(O)c1)Cc1ccc(Cl)cc1 (stereo unspecified),4.1
16,COc1ccc(CS(=O)(=O)/C=C/c2ccc(O)c(O)c2)cc1,6.4

# Test system: PC-12
# Assay: Neuroprotective activity against H2O2-induced damage in rat PC12 cells assessed as cell viability at 5 uM preincubated for 3 hrs followed by H2O2 challenge measured after 5 hrs by MTT assay
# Format: functional, cell-based
# Conditions: not given
# How it was run: as §1
row,Compound,Activity
1,[O-][S+](/C=C/c1ccc(O)c(O)c1)CCCc1ccccc1 (stereo unspecified),Active
2,CC(C)(C)c1ccc(C[S+]([O-])/C=C/c2ccc(O)c(O)c2)cc1 (stereo unspecified),Active
3,[O-][S+](/C=C/c1ccc(O)c(O)c1)Cc1ccc(C(F)(F)F)cc1 (stereo unspecified),Active
4,O=C(/C=C/c1ccc(O)c(O)c1)OCCc1ccccc1,Active
5,[O-][S+](/C=C/c1ccc(O)c(O)c1)Cc1ccccc1 (stereo unspecified),Active
6,O=S(=O)(/C=C/c1ccc(O)c(O)c1)Cc1ccc(Cl)cc1,Active
7,O=S(=O)(/C=C/c1ccc(O)c(O)c1)Cc1ccc(C(F)(F)F)cc1,Active
8,O=S(=O)(/C=C/c1ccc(O)c(O)c1)CCCc1ccccc1,Active
9,O=S(=O)(/C=C/c1ccc(O)c(O)c1)Cc1ccccc1,Active
10,CC(C)(C)c1ccc(CS(=O)(=O)/C=C/c2ccc(O)c(O)c2)cc1,Active
11,COc1ccc(C[S+]([O-])/C=C/c2ccc(O)c(O)c2)cc1 (stereo unspecified),Active
12,O=S(=O)(/C=C/c1ccc(O)c(O)c1)CCc1ccccc1,Active
13,[O-][S+](/C=C/c1ccc(O)c(O)c1)Cc1ccc(Cl)cc1 (stereo unspecified),Active
14,COc1ccc(CS(=O)(=O)/C=C/c2ccc(O)c(O)c2)cc1,Active

# Test system: PC-12
# Assay: Neuroprotective activity against 6-OHDA-induced damage in rat PC12 cells assessed as cell viability at 5 to 10 uM preincubated for 3 hrs followed by 6-OHDA challenge measured after 48 hrs by MTT assay
# Format: functional, cell-based
# Conditions: not given
# How it was run: (§2)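 PC12 cells grown in high-glucose DMEM with 10% FBS, 5% horse serum and penicillin/streptomycin, 5% CO₂, 37 °C. Seeded at 4 × 10⁵ cells mL⁻¹. Compounds (DMSO stock diluted in medium) applied for 3 h, then 6-OHDA at final 400 μM for 48 h. MTT read at 570 nm; viability given as % of untreated cells; mean ± SD, n = 3.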
row,Compound,Activity
1,O=C(/C=C/c1ccc(O)c(O)c1)OCCc1ccccc1,Active
2,[O-][S+](/C=C/c1ccc(O)c(O)c1)CCc1ccccc1 (stereo unspecified),Active
3,O=S(=O)(/C=C/c1ccc(O)c(O)c1)Cc1ccc(C(F)(F)F)cc1,Active

# Test system: PC-12
# Assay: Neuroprotective activity against 6-OHDA-induced damage in rat PC12 cells assessed as cell viability at 40 uM preincubated for 3 hrs followed by 6-OHDA challenge measured after 48 hrs by MTT assay
# Format: functional, cell-based
# Conditions: not given
# How it was run: as §2
row,Compound,Activity
1,[O-][S+](/C=C/c1ccc(O)c(O)c1)CCCc1ccccc1 (stereo unspecified),Active
2,CC(C)(C)c1ccc(C[S+]([O-])/C=C/c2ccc(O)c(O)c2)cc1 (stereo unspecified),inactive
3,[O-][S+](/C=C/c1ccc(O)c(O)c1)Cc1ccc(C(F)(F)F)cc1 (stereo unspecified),Active
4,O=C(/C=C/c1ccc(O)c(O)c1)OCCc1ccccc1,Active
5,[O-][S+](/C=C/c1ccc(O)c(O)c1)Cc1ccccc1 (stereo unspecified),Active
6,O=S(=O)(/C=C/c1ccc(O)c(O)c1)Cc1ccc(Cl)cc1,Active
7,[O-][S+](/C=C/c1ccc(O)c(O)c1)CCc1ccccc1 (stereo unspecified),Active
8,O=S(=O)(/C=C/c1ccc(O)c(O)c1)Cc1ccc(C(F)(F)F)cc1,Active
9,O=S(=O)(/C=C/c1ccc(O)c(O)c1)CCCCc1ccccc1,Active
10,O=S(=O)(/C=C/c1ccc(O)c(O)c1)CCCc1ccccc1,Active
11,O=S(=O)(/C=C/c1ccc(O)c(O)c1)Cc1ccccc1,Active
12,CC(C)(C)c1ccc(CS(=O)(=O)/C=C/c2ccc(O)c(O)c2)cc1,inactive
13,COc1ccc(C[S+]([O-])/C=C/c2ccc(O)c(O)c2)cc1 (stereo unspecified),Active
14,[O-][S+](/C=C/c1ccc(O)c(O)c1)CCCCc1ccccc1 (stereo unspecified),Active
15,O=S(=O)(/C=C/c1ccc(O)c(O)c1)CCc1ccccc1,Active
16,[O-][S+](/C=C/c1ccc(O)c(O)c1)Cc1ccc(Cl)cc1 (stereo unspecified),Active
17,COc1ccc(CS(=O)(=O)/C=C/c2ccc(O)c(O)c2)cc1,Active
